Consider 9 molecules from PMC7341966 (Journal of medicinal chemistry, 2018).

One series concerns the target Kallikrein 7 (KLK7) (Homo sapiens, UniProt P49862). Kind of series: Protease inhibition assay, fluorescent peptide substrate. The class given is biochemical.
The test system of series [1] is MDA-MB-231 cells. In words: Transwell migration assay, MDA-MB-231 cells. The class given is cell-based. The conditions noted are these: 10 μM, 48 h. The gist of the method: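 Transwell inserts with 8 μm pore PET membrane; MDA-MB-231 cells were exposed to test compound or solvent control. After incubation, non-migrated cells were wiped off, and migrated cells were crystal violet-stained and counted under a microscope.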

Series [2] concerns MDA-MB-231 breast cancer cells. In words: MTT cell viability assay in MDA-MB-231 cells. In kind it is cell-based. The conditions noted are these: MDA-MB-231, 48 h; for cytotoxicity: MTT, up to 100 μM. The gist of the method:
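MDA-MB-231 cells kept in DMEM with 10% FBS were seeded at 10,000 cells/well. After 24 h they were exposed to graded test compound or DMSO solvent control for 48 h. Viability was measured by MTT.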

Series [3] concerns panel of 241 GPCR targets. In words: GPCR profiling, gpcrMAX and orphanMAX panels. In kind it is cell-based. Conditions: 10 μM; hit = > 50% activity or inhibition. In short, it runs like this: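 PathHunter β-arrestin enzyme fragment complementation in HEK293, CHO or U2OS lines stably expressing ProLink-tagged GPCR and EA-tagged β-arrestin. Test compound was 10 μM, one also at 20 μM; vehicle 1% final. Agonist mode: 90 or 180 min at 37 °C or RT. Chemiluminescence read after 1 h detection reagent. % activity/inhibition taken versus vehicle and control ligand.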

The subject of series [4] is CXCR7, CCR10, OXTR, SSTR3, and TACR2. In words: GPCR secondary screen, dose-response against the five hits. In kind it is cell-based. The conditions noted are these: up to 20 μM. In short, it runs like this: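 Secondary β-arrestin (PathHunter) screen on the five receptors, run in agonist and antagonist modes. Dosing was 10 points by 3-fold serial dilution from 20 μM, in duplicate, with 1% vehicle. Chemiluminescent β-galactosidase read after 1 h detection at RT.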

The next series deals with T1, OXTR (Homo sapiens, UniProt P30559).
T1 sequence (P30559 1-389): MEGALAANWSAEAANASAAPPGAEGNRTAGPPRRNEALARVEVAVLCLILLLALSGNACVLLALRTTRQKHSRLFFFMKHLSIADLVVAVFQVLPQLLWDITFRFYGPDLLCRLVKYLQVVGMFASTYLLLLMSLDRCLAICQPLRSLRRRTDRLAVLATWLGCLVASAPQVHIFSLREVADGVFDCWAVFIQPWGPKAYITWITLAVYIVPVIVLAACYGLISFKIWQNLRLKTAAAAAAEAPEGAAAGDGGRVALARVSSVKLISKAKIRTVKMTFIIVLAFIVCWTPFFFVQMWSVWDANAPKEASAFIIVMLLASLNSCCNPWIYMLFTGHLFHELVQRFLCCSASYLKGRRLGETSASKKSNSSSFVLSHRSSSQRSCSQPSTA
Kind of series: PathHunter β-Arrestin GPCR assay, antagonist mode. In kind it is cell-based. The conditions noted are these: dose-response starting at 20 μM, duplicate.

A further series deals with T2, CCR10 (Homo sapiens, UniProt P46092).
T2 sequence (P46092 1-362): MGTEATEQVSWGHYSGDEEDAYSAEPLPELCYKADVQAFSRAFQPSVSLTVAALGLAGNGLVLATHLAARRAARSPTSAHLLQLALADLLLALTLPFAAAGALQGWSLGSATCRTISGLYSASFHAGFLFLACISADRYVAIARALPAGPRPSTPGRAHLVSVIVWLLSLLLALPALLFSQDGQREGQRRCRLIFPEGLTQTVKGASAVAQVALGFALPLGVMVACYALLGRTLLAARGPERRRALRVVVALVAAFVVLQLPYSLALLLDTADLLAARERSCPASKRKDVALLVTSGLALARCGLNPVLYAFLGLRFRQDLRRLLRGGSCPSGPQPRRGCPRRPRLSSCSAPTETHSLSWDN
In words: PathHunter β-Arrestin GPCR assay, antagonist mode. The class given is cell-based. The conditions noted are these: dose-response starting at 20 μM, duplicate.

Series [5] concerns MDA-MB-468 breast cancer cells. Kind of series: Dsg-2 shedding in MDA-MB-468 cells. The class given is cell-based.
For series [6], the target named is KLK7 (substrates desmoglein-2 and E-cadherin) (Homo sapiens, UniProt P49862). In words: Cleavage of KLK7 downstream substrates, biochemical assay. The conditions noted are these: 10 μM.
KLK7 (substrates desmoglein-2 and E-cadherin), sequence (P49862 30-253): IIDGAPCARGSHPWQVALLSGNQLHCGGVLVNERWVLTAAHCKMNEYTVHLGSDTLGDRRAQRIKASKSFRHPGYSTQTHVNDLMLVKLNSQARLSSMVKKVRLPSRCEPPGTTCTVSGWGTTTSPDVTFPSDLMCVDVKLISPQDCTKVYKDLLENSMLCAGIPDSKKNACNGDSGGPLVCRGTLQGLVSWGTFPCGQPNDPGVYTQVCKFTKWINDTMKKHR
The test system of series [7] is MDA-MB-468 breast cancer cells. In words: Transwell migration assay, MDA-MB-468 cells. In kind it is cell-based. The conditions noted are these: 48 h. The gist of the method:
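5000 MDA-MB-468 cells in DMEM with 10% FBS were treated with graded test compound or solvent control. They were seeded into 8 μm pore PET transwell inserts, with the same compound concentration in complete medium on the other side. After 48 h at 37 °C, 5% CO2, non-migrated cells were swabbed off, and migrated cells were crystal violet-stained and counted microscopically. Triplicate.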

A further series deals with SSTR3 (Homo sapiens, UniProt P32745). Kind of series: PathHunter β-Arrestin GPCR assay, antagonist mode. The class given is cell-based. Conditions: dose-response starting at 20 μM, duplicate.
SSTR3, sequence (P32745 whole entry): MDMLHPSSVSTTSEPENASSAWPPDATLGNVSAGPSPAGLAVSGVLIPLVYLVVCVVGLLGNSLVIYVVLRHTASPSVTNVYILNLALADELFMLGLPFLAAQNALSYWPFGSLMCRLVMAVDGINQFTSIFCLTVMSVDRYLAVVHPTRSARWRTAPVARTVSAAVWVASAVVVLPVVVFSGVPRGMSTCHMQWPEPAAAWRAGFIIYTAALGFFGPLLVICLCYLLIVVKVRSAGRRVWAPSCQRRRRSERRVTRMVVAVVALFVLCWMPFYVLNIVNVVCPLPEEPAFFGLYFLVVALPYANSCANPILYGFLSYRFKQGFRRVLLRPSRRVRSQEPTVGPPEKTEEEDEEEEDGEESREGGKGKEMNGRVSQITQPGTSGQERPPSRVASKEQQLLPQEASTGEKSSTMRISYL
Another series concerns the target plasma kallikrein. The conditions noted are these: read-out: Ki plasma kallikrein; cited from earlier work.
Series [8] relates to MDA-MB-231 cells. Kind of series: CCL27-induced proliferation of MDA-MB-231 cells. In kind it is cell-based. Conditions: serum deprived conditions, 48 h. In short, it runs like this: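 MDA-MB-231 cells (10,000/well) were seeded in serum-free DMEM for 24 h. For the CCL27 response, cells got graded CCL27 for 48 h. For inhibition, cells were pretreated with test compound for 2 h, then given CCL27 (1 μg/mL final) and incubated 48 h. Viability was read by MTT against solvent control. Mean ± SD, n = 3, two-tailed unpaired t test.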

Square brackets hold non-standard residues; d marks the D form. Peptide text beside a SMILES is read from it. * marks the point of attachment. X4 = CC[C@H](C)[C@@H](OC(=O)[C@H](Cc1ccccc1)N(C)C)C(=O)*; X1 = CC[C@H](C)[C@@H](OC(=O)/C=C/c1ccccc1)C(=O)*; X3 = CC[C@H](C)[C@@H](OC(=O)/C=C\c1ccccc1)C(=O)*; X5 = CC[C@H](C)[C@@H](OC(=O)C#Cc1ccccc1)C(=O)*; X2 = CC[C@H](C)[C@@H](OC(=O)CCc1ccccc1)C(=O)*; Hmp(2R,3S) = CC[C@H](C)[C@@H](O)C(=O)O; dNMeF = CN[C@H](Cc1ccccc1)C(=O)O; NMeL = CN[C@@H](CC(C)C)C(=O)O; dHiv = CC(C)[C@@H](O)C(=O)O

Kallikrein 7 (KLK7), sequence (P49862 30-253): as the sequence (P49862 30-253) above

Usually IC50 stands for the concentration at which inhibition is half-maximal. Molecule `CC[C@H](C)[C@@H](O)C(=O)N1CCC[C@H]1C(=O)NCC(=O)N(C)[C@@H](CC(C)C)C(=O)N[C@@H](C)C(=O)N(C)[C@H](Cc1ccccc1)C(=O)N1CCC[C@H]1C(=O)OC` [Compound 1, brintonamide A] ({Hmp(2R,3S)}-PG[NMeL]A[dNMeF]P-OMe) yielded a half-maximal inhibitory concentration (IC50) against Kallikrein 7 (KLK7) of approximately 20 µM. In the series with MDA-MB-231 cells [1], the inhibition of migration entry is “inactive”. For the same molecule, the cytotoxicity entry in [2] is “did not show any cytotoxicity”. Moreover, in series [3], the “hits in GPCR profiling” value is recorded as “did not show any hits”. For the same molecule, the “activity against the tested GPCR targets” value in series [4] was “did not show any activity”.
`COC(=O)[C@@H]1CCCN1C(=O)[C@@H](Cc1ccccc1)N(C)C(=O)[C@H](C)NC(=O)[C@H](CC(C)C)N(C)C(=O)CNC(=O)[C@@H]1CCCN1C(=O)[C@H](O)C(C)C` [Compound 2, brintonamide B] (H-[dHiv]PG[NMeL]A[dNMeF]P-OMe): the cytotoxicity entry in series [2] is recorded as “did not show any cytotoxicity”. For the same molecule, the “activity against the tested GPCR targets” value in series [4] was “did not show any activity”.
On to `CC[C@H](C)[C@@H](OC(=O)[C@H](Cc1ccccc1)N(C)C)C(=O)N1CCC[C@H]1C(=O)NCC(=O)N(C)[C@@H](CC(C)C)C(=O)N[C@@H](C)C(=O)N(C)[C@H](Cc1ccccc1)C(=O)N1CCC[C@H]1C(=O)OC` [Compound 3, brintonamide C] (X4-PG[NMeL]A[dNMeF]P-OMe), for which the “IC50 antagonist OXTR” value against OXTR was “did not show any activity”. For the same molecule, the “IC50 antagonist CCR10” value against CCR10 is reported as “did not show any activity”.
On to `CC[C@H](C)[C@@H](OC(=O)/C=C/c1ccccc1)C(=O)N1CCC[C@H]1C(=O)NCC(=O)N(C)[C@@H](CC(C)C)C(=O)N[C@@H](C)C(=O)N(C)[C@H](Cc1ccccc1)C(=O)N1CCC[C@H]1C(=O)OC` [Compound 4, brintonamide D] (X1-PG[NMeL]A[dNMeF]P-OMe), for which the half-inhibitory concentration (IC50) at Kallikrein 7 (KLK7) was approximately 20 µM. For the same molecule, the Dsg-2 shedding result in series [5] is on record as “unable to decrease Dsg-2 shedding”. Moreover, the cytotoxic effects entry in series [2] (up to 10 μM (Figure 6B)) is given as “no cytotoxic effects”. The “activity against the tested GPCR targets” value in series [4] is “active against all five tested GPCR targets”. Also, the “cleavage of KLK7 downstream substrates desmoglein-2 and E-cadherin” value in series [6] was “partially inhibited”. Besides, the “migration of MDA-MB-468 cells” value in series [7] is “inhibiting the migration”. Moreover, the “IC50 antagonist CCR10” value against CCR10 is “submicromolar activity”.
With `CC[C@H](C)[C@@H](OC(=O)/C=C\c1ccccc1)C(=O)N1CCC[C@H]1C(=O)NCC(=O)N(C)[C@@H](CC(C)C)C(=O)N[C@@H](C)C(=O)N(C)[C@H](Cc1ccccc1)C(=O)N1CCC[C@H]1C(=O)OC` [Compound 5, brintonamide E] (X3-PG[NMeL]A[dNMeF]P-OMe), the “IC50 antagonist SSTR3” value against SSTR3 was “inactive”.
Still for that read-out and setting: then `CC[C@H](C)[C@@H](OC(=O)CCc1ccccc1)C(=O)N1CCC[C@H]1C(=O)NCC(=O)N(C)[C@@H](CC(C)C)C(=O)N[C@@H](C)C(=O)N(C)[C@H](Cc1ccccc1)C(=O)N1CCC[C@H]1C(=O)OC` [Compound 6, dehydro-brintonamide D/E] (X2-PG[NMeL]A[dNMeF]P-OMe), with “inactive”.
As for `CC[C@H](C)[C@@H](OC(=O)C#Cc1ccccc1)C(=O)N1CCC[C@H]1C(=O)NCC(=O)N(C)[C@@H](CC(C)C)C(=O)N[C@@H](C)C(=O)N(C)[C@H](Cc1ccccc1)C(=O)N1CCC[C@H]1C(=O)OC` [Compound 7, dihydro-brintonamide D/E] (X5-PG[NMeL]A[dNMeF]P-OMe), the “activity against the tested GPCR targets” value in [4] was “did not exhibit any activity”.
By Ki is commonly meant the equilibrium dissociation constant of an inhibitor or competing ligand from its target. On to Ecallantide, for which the Ki on plasma kallikrein was 0.025 nM.

B1: CCL27: C-C motif chemokine ligand 27, ligand of CCR10 (protein, UniProt Q9Y4X3 25-112, looked up)
C-C motif chemokine 27: FLLPPSTACCTQLYRKPLSDKLLRKVIQVELQEADGDCHLQAFVLHLAQRSICIHPQNPSLSQWFEHQERKLHGTLPKLNFGMLRKMG
Turning to B1, the “cell proliferation in response to CCL27 stimulation” value in the series with MDA-MB-231 cells [8] is listed as “increased in a dose-dependent manner”.
